In ChEMBL document CHEMBL1122591, “(Imidazolylphenyl)formamidines. A structurally novel class of potent histamine H2 receptor antagonists” (J Med Chem, 1984):

Legend:
Rattus norvegicus = experiment: Compound was evaluated in vivo for the gastric antisecretory activity in the lumen perfused stomach of the anesthetized rat after iv administration; format: functional
How it was run: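 Male Sprague–Dawley rats (250 g) were anesthetized with urethane (1 g/kg) and given a lumen-perfused stomach preparation. Acid secretion was driven by constant i.v. histamine infusion [1 mg/(kg h)]. ED50 was taken from the regression line of percent inhibition of acid output.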

[1] = molecular target: Histamine H2 receptor (Cavia porcellus) (UniProt P47747); experiment: Evaluated in vitro for histamine H2 receptor antagonist activity by using histamine-stimulated chronotropic response of the guinea pig atrium; format: functional, tissue-based; conditions: Cardiac atrium
How it was run: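 A cumulative histamine concentration–response curve (rate) was then repeated with successive antagonist concentrations, each pre-incubated 30 min. Dose ratios compared histamine concentrations giving half-maximal stimulation with and without antagonist.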

[2] = Compound was evaluated for the ionization constant (pKa) by using potentiometric titration (ionization of end group); format: physicochemical
How it was run: (§1)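 Potentiometric titration of the hydrochloride salt with water as solvent.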

[3] = Compound was evaluated for the ionization constant (pKa) by using potentiometric titration (ionization of imidazole group); format: physicochemical; how it was run: as §1

Histamine H2 receptor (Cavia porcellus), sequence (P47747 whole entry): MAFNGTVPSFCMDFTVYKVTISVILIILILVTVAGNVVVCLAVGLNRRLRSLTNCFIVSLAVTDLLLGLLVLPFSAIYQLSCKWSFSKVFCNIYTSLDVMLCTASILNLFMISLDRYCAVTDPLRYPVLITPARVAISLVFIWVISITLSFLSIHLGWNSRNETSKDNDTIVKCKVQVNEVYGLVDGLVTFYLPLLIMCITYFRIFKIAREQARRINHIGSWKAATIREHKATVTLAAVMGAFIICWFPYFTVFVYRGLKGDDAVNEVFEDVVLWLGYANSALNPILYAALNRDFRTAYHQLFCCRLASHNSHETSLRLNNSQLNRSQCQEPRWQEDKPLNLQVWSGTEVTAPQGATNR

| Structure (SMILES) | ED50 (Rattus norvegicus) | Kb [1] | pKa [2] | pKa [3] |
| --- | --- | --- | --- | --- |
| CC/N=C/Nc1ccc(-c2c[nH]cn2)cc1.Cl | 0.02 mg/kg | 19 nM |  |  |
| CNC(=N)c1cccc(-c2c[nH]cn2)c1.Cl | 3.5 mg/kg | 8700 nM |  |  |
| Cl.N=C(N)c1cccc(-c2c[nH]cn2)c1 | 10 mg/kg | 7200 nM |  |  |
| CN/C(=N\CCSCc1nc[nH]c1C)NC#N [CIMETIDINE] | 0.56 mg/kg |  | -0.4 |  |
| CC(C)(C)/N=C/Nc1ccc(-c2c[nH]cn2)cc1.O=S(=O)(O)O | 0.017 mg/kg |  |  |  |
| CC(C)/N=C/Nc1ccc(-c2c[nH]cn2)cc1.Cl | 0.019 mg/kg | 24 nM | 8.88 | 5.58 |
| Cl.N=C(N)Nc1cccc(-c2c[nH]cn2)c1 | 3.2 mg/kg | 5500 nM |  |  |
| CCC/N=C/Nc1ccc(-c2c[nH]cn2)cc1.Cl | 0.011 mg/kg | 32 nM |  |  |
| C/N=C(/N)Nc1cccc(-c2c[nH]cn2)c1.Cl | 3.6 mg/kg | 4400 nM |  |  |
| CC(C)C/N=C/Nc1ccc(-c2c[nH]cn2)cc1.Cl | 0.026 mg/kg | 69 nM |  |  |
| NCCc1c[nH]cn1 [HISTAMINE] |  |  | 9.81 | 6.07 |
| C/N=C\Nc1ccc(-c2c[nH]cn2)cc1.Cl | 1.1 mg/kg | 1200 nM |  |  |
| C=CC/N=C/Nc1ccc(-c2c[nH]cn2)cc1.O=C(O)/C=C/C(=O)O | 0.024 mg/kg | 13 nM |  |  |
